Most compounds without a hit are left out; they make up all but 2.3% or so of the library.
STEP inh: STEP (human) phosphatase inhibition | inhibition, % at 20 µM | P54829 | recombinant STEP, OMFP fluorogenic substrate, fluorescence | hit rate 0.25% among 360,000;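 active = inhibition at 20 µM, scaled per plate between control wells, above about 37%, limit read from the data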
Target sequence (P54829 whole entry, looked up): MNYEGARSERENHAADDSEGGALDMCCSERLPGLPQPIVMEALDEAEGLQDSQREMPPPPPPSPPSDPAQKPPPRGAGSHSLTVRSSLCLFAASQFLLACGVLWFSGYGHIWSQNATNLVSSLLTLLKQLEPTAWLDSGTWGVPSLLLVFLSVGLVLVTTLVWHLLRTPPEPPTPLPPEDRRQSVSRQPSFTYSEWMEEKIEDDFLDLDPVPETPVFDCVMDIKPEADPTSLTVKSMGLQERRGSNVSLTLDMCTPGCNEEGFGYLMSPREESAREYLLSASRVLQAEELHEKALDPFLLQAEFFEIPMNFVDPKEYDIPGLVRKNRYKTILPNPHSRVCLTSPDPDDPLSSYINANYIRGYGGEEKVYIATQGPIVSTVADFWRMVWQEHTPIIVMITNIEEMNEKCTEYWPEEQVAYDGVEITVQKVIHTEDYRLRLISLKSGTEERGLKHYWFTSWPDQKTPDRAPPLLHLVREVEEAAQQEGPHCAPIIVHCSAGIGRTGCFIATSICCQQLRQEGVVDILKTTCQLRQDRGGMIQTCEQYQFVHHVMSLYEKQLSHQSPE
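Measure: Control-normalized % inhibition with plate pattern correction | Test system: STEP phosphatase, cell-free reaction | Medium: pH 6.0 Bis-Tris with DTT and Tween 20 | Technique: Fluorescence, 480/540 nm | Times: Reaction 20 min, ambient temperature | Doses: Single compound dose of 20 µM, 1% DMSO final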
LMPTP block: blocks human LMPTP phosphatase; P24666; recombinant LMPTP-A, OMFP fluorogenic substrate, fluorescence intensity; inhibition, % at 20 µM; hit rate 0.22% among 360,000; AID 651560;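 active = compounds that cut the enzyme signal by at least half of the control window in the single-dose screen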
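test system = LMPTP-A | amount = 0.625 nM LMPTP-A final | reagent = fluorogenic phosphatase substrate OMFP at 400 µM final | incubation = 50 min at room temperature | benchmarks = no-enzyme low control, uninhibited high control | medium = Bis-Tris pH 6.0, DTT, detergent | signal = fluorescence intensity of OMFP turnover product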
SUMO1-SIM PPI: alters human SUMO1 binding to SIM partners; P63165; SUMO1 binding to a labelled peptide, TR-FRET, 1 h; inhibition, % at 20 µM; hit rate 0.33% among 360,000; AID 602429; in the data active = inhibition above about 37%
Target sequence (P63165 whole entry, looked up): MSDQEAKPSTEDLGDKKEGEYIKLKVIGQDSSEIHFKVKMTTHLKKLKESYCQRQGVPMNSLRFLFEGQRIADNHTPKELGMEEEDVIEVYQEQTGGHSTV
Scp1 inh: inhibitors of human Scp-1 phosphatase; Q9GZU7; inhibition, % at 20 µM; hit rate 0.88% among 340,000; Recombinant Scp1, phosphopeptide, malachite green phosphate absorbance;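 active = inhibition above about 50% at 20 µM, limit read from the data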
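Test system: SCP-1 phosphatase catalytic domain, residues 76-261; measured by: colorimetric phosphate reagent with accelerator and stabiliser, absorbance at 630 nm; timing: enzyme reaction 45 min at room temperature, colour 5 min, stabilisation 30 min; also added: Phosphorylated 17-residue peptide substrate; compound dosing: one concentration, 20 µM, with 1.0% DMSO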
DNMT1 inh: inhibitors of human DNMT1; P26358; inhibition (reported as % activation of signal), % at 10 µM; hit rate 0.83% among 360,000; DNMT1 molecular beacon, Hinp1I cleavage, fluorescence; in the data active = inhibition above about 50%
Rpn11 block: inhibitors of human proteasome Rpn11 | O00487 | human 26S proteasome, Ub4-pepOG fluorescence polarization; 20S core pre-blocked with epoxomicin | inhibition, % at 20 µM | hit rate 0.59% among 360,000;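 active = inhibition at 20 µM, scaled to each plate's controls, above about 33%, limit read from the data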
A number is an active result; i = inactive; nt = no result given.

SMILES | STEP inh | LMPTP block | SUMO1-SIM PPI | Scp1 inh | DNMT1 inh | Rpn11 block
COc1ccc2nc(-n3c(O)c(C4=c5ccccc5=NC4=O)[nH]c3=S)sc2c1 | i | i | i | 84.9 | i | i
Cc1cccc(C)c1Nc1cn[nH]c1 | i | i | i | nt | i | i
COc1ccc(N2CCN(Cc3nc(-c4ccccc4)no3)CC2)cc1 | i | i | i | i | i | i
OC1(c2ccccc2Cl)NN=C2CCCCCN21 (stereo unspecified) | i | i | i | i | i | i
O=C(C(Cl)c1ccccc1)N1CCOCC1 (stereo unspecified) | i | i | i | i | i | i
O=C(Nc1ccncc1NC(=O)c1cccc([N+](=O)[O-])c1)c1cccc([N+](=O)[O-])c1 | i | 55 | 76 | i | i | i
CC(=O)c1ccc(OCCCC(=O)OCC(=O)Nc2ccc3[nH]c(=O)[nH]c3c2)cc1 | i | i | 76 | i | i | i
Cc1cccc(-n2nc3c(c2NC(=O)c2ccco2)CS(=O)(=O)C3)c1C | i | i | i | i | i | i
COc1ccc(OC)c(C2CC(=O)c3c([nH]c(C(=O)OCC4CCCO4)c3C)C2)c1 (stereo unspecified) | i | i | i | i | i | i
CCCCC(=O)Nc1ccc(NC(=O)C2CC2)nc1 | i | i | 57.2 | i | i | i
O=S(=O)(c1ccc(N2CCOCC2)c(Cl)c1)N1CCOCC1 | i | i | i | i | i | i
C[C@H](CO)N1C[C@H](C)[C@@H](CN(C)C)Oc2c(NC(=O)c3ccncc3)cccc2C1=O | i | i | i | i | i | i
CC(=O)Nc1cc(-c2ccccc2N(C)C)cn2c(-c3cccc(C(F)(F)F)c3)cnc12 | i | i | i | nt | 61 | i
Cc1cc(/C=c2\sc3nc4ccccc4n3c2=O)c(C)n1-c1ccc(C(=O)O)cc1 | i | i | i | i | i | i
CC(C)[C@H](CO)Nc1nc(Nc2ccc(Cl)c(C(=O)O)c2)c2ncn(C(C)C)c2n1 | i | i | 69.0 | i | i | i
CCCN1CCN(C(=O)Cn2cnc3sc(C)c(S(=O)(=O)N4CCC(C)CC4)c3c2=O)CC1 | i | i | 47.7 | i | i | i
Nc1ccc2cc3[nH]c4cc(N)ccc4c3nc2c1 | i | 58 | i | i | 194 | i
O=C(CC[C@H]1O[C@@H](n2cnc3c(NC(=O)c4ccccc4)ncnc32)[C@H](O)[C@@H]1O)NCCc1cc2ccccc2[nH]1 | i | i | i | nt | i | i
S=C(Nc1ccc(Cl)cc1)c1nc2ccccc2s1 | i | i | i | i | i | i
Cn1c(N)c(C(=O)COC(=O)c2ccc3c(c2)C(=O)N(c2ccc(Cl)cc2)C3=O)c(=O)n(C)c1=O | i | i | 64.1 | i | i | i
CC1=Nc2ccccc2/C1=C/c1sc(=N)n(-c2nccs2)c1O | i | i | i | i | i | 89.2
CC(=O)NC1(C(F)(F)F)NC(=O)N(CCc2ccccc2)C1=O (stereo unspecified) | i | i | 43.6 | i | i | i
Brc1ccc(C2Nc3cccc4cccc(c34)N2)s1 | i | i | i | i | 55.2 | i
O=C(Nc1nnc(-c2ccccc2SCc2ccccc2)s1)Nc1ccccc1F | i | i | i | i | i | i
Cc1ccc(C)c(N2N=C(C(=O)OCC(=O)N(C)c3ccccc3)CCC2=O)c1 | i | i | i | i | i | i
SMILES | STEP inh | LMPTP block | SUMO1-SIM PPI | Scp1 inh | DNMT1 inh | Rpn11 block
C/C=C\C=C/C(=O)Nc1cccc(C2=NOC3(C2)C[C@@H](C(N)=O)N(C(=O)/C=C/C=C\C)C3)c1 (stereo partly specified) | i | i | 95 | 80 | 64 | 52
CN(C)c1ccc(C(=O)c2ccc(O)cc2O)cc1 | i | i | i | i | i | i
CC1(C)CC(N2CCCC2)=CC(=[N+]2CCCCC2)C1 | i | i | i | i | i | i
Cc1ccc2nc(-c3ccc4c(c3)NC(=O)CO4)cn2c1 | i | 72.5 | i | i | i | i
CC(C)[C@H](NC(=O)c1ccc(Cl)cc1Cl)C(=O)NNC(=O)c1ccco1 | i | i | i | i | i | i
CC(=O)Nc1ccc(NC(=S)NC(=O)/C=C/c2ccc(Cl)cc2)cc1 | i | i | i | i | i | i
Cc1cc(C)c(C)c(S(=O)(=O)Nc2ccccc2N2CCOCC2)c1C | i | i | i | i | i | i
C=C(C)C(=O)Nc1cccc(C2=NOC3(C2)C[C@@H](C(N)=O)N(C(=O)c2ccc(Cl)cc2)C3)c1 (stereo partly specified) | nt | nt | nt | 71 | nt | nt
COC(=O)C1C2C=CC(C3CC23)C1C(=O)OCC(=O)c1ccccc1 (stereo unspecified) | i | i | 45.2 | i | i | i
Cc1cc(C)c(Nc2cc(S(=O)(=O)O)c(N)c3c2C(=O)c2ccccc2C3=O)c(C)c1 | i | i | 74.0 | i | 79.9 | i
CC[n+]1c(/C=C/C=C/N(C(C)=O)c2ccccc2)sc2cc(OC)ccc21 | nt | nt | nt | 61 | nt | nt
CCCSc1nc2c([nH]1)c(=O)n(C)c(=S)n2C | i | i | i | i | i | i
Cc1c(C(=O)N2CCN(C3CCS(=O)(=O)C3)CC2)oc2ccc(Cl)cc12 (stereo unspecified) | i | i | i | i | i | i
OCCNc1nc(-c2cccnc2)nc2ccccc12 | i | i | i | i | i | i
O=C(NCc1ccccc1Cl)c1cc(C(=O)C2CC2)c[nH]1 | i | i | i | i | i | i
Cc1[nH]n(-c2ccccc2)c(=S)c1C=Nc1cccc([N+](=O)[O-])c1 | i | i | i | 87 | i | i
COc1ccc(Nc2ccc(Nc3ccc(OC)cc3)nn2)cc1 | i | i | i | i | i | i
CCc1oc(C(=O)O)cc1COC | i | i | i | 66.3 | i | i
O=c1[nH]c2cc3c(cc2cc1CN(Cc1ccccc1)Cc1nnnn1Cc1ccco1)OCCO3 | i | i | i | i | i | nt
Nc1nn2c(-c3ccccc3)cc(=O)[nH]c2c1N=Nc1ccc(Br)cc1 | i | 56 | i | i | i | i
Cc1nn(CCc2nn[nH]n2)c2nc(-c3ccc(C4CCCCC4)cc3)cc(C(F)(F)F)c12 | i | i | 40.2 | i | i | i
CN(C)c1ccc([C@@H]2[C@@H]([N+](=O)[O-])[C@H]3C=Cc4ccccc4N3[C@H]2C(=O)c2ccc(Cl)cc2)cc1 | i | i | i | i | i | 69.2
Cc1cc(C)c2c(=O)n3c(nc2c1)C(C)NC(=O)c1cccnc1-3 (stereo unspecified) | i | i | i | nt | i | i
CCCc1cc(C(=O)N/N=C/c2cccn2C)cs1 | i | i | i | i | i | i
